Measured values from the RNAGym collection of RNA variant scans (doi:10.1126/science.aae0568).
This sample holds only a part of the variants without activity.

B1: tRNA (parent)
chain: GUUCCGUUGGCGUAAUGGUAACGCGUCUCCCUCCUAAGGAGAAGACUGCGGGUUCGAGUCCCGUACGGAACG

Variants of: B1
Assay: yeast fitness relative to wild type (ratio to wild type); higher = fitter; tRNA-Arg(CCU), competitive growth, 37 C, YPD
Method in brief: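 The tRNA-Arg(CCU) gene variants were made by chemical synthesis with a 3% per-site mutation rate at 69 sites and inserted at the native genomic locus of Saccharomyces cerevisiae. After pooling, the strains were competed in YPD at 37°C for 24 hours in six parallel replicates. Gene amplicons from the start population and each end population were read by 100-nucleotide paired-end sequencing, and Darwinian fitness relative to wild type was taken from genotype frequency changes. Genotypes needed ≥ 100 starting reads, and estimates < 0.5 were set to 0.5.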

Variant	yeast fitness
GUUCCGUUGGCGUAAUGGUAACGCGUCUCCCUCCUAAGGAGAAAACUGCGGGUCCGAGUCUCGUACGGCACG	0.627
GUUCCGUUGGCGUAAUGGUAACGCGUCUCCCUCCUAAGGAGAAAACUGCGGGUUAGAGUCCCGUACGGAACG	0.658
GUUCCGUUGGCGUAAUGGUAACGCGUCUCCCUCCUAAGGAGAAAACUGCGGGUUUGAGUCCCGUACGGAACG	0.776
GUUCCGUUGGCGUAAUGGUAACGCGUCUCCCUCCUAAGGAGAUGACUGCGGGUUCGAGACACGUACGGAACG	0.629
GUUCCGUUGGCGUAAUGGUAACGCGUCUCCCUCCUAAGGAGAAAACUGCGGGUUCGAGUCUCGUACGGAACG	1.04
GUUCCGUUGGCGUAAUGGUAACGCGUCUCCCUCCUAAGGAGAAAAUUGCGGGUUCGAGUCCCGUACGGACCG	0.809
GUUCCGUUGGCGUAAUGGUAACGCGUCUCCCUCCUAAGGAGAUGACUGCGGGUACGAGUCCCGUACGGAGCG	≤ 0.5
GUUCCGUUGGCGUAAUGGUAACGCGUCUCCCUCCUAAGGAGAAAACUGCGGGUACGAGUCCCGUACGGAACG	0.61
GUUCCGUUGGCGUAAUGGUAACGCGUCUCCCUCCUAAGGAGAACAGUGCGGGUUCGCGUCCCGUACGGAACG	≤ 0.5
GUUCCGUUGGCGUAAUGGUAACGCGUCUCCCUCCUAAGGAGAACACUGCGGGUUCGAGUCCCGUACGGAGCG	0.954
GUUCCGUUGGCGUAAUGGUAACGCGUCUCCCUCCUAAGGAGAAAACUGCGGGUUCGAGUCCCGUACGGCACG	0.988
GUUCCGUUGGCGUAAUGGUAACGCGUCUCCCUCCUAAGGAGAAACCUGGGGGUUCGAGUCCCGUACGGAACG	0.983
GUUCCGUUGGCGUAAUGGUAACGCGUCUCCCUCCUAAGGAGAACACUGCGGGUUCGAGUCCCGUGCGGAACG	1.06
GUUCCGUUGGCGUAAUGGUAACGCGUCUCCCUCCUAAGGAGAACACUGCGGGUUCGAGUCCCGUCCGGAACG	0.742
GUUCCGUUGGCGUAAUGGUAACGCGUCUCCCUCCUAAGGAGAUGACUGCGGGUUCGAGUCCCGGACGGAACG	0.7
GUUCCGUUGGCGUAAUGGUAACGCGUCUCCCUCCUAAGGAGAAAAUUGCGGGUUCGAGUCCCGUACGGAACG	0.981
GUUCCGUUGGCGUAAUGGUAACGCGUCUCCCUCCUAAGGAGAAAACUGCGGGUUCGAGUCCCGUACGGACCG	0.837
GUUCCGUUGGCGUAAUGGUAACGCGUCUCCCUCCUAAGGAGAAAACUGCGGGUUCGAGUCCCGUACGGAUCG	1.03
GUUCCGUUGGCGUAAUGGUAACGCGUCUCCCUCCUAAGGAGAAAACUGCGGGUUCGAGUCCCGUACGGAGCG	0.919
GUUCCGUUGGCGUAAUGGUAACGCGUCUCCCUCCUAAGGAGAAAAAUGCGGAUUCGAGUCCCGUAUGGAACG	0.62
GUUCCGUUGGCGUAAUGGUAACGCGUCUCCCUCCUAAGGAGAAAACUGCGGGUUCGAGUGCCGCACGGAACG	≤ 0.5
GUUCCGUUGGCGUAAUGGUAACGCGUCUCCCUCCUAAGGAGAUGACUGCGGGUUCGAGGCCCGUACGGAACG	0.81
GUUCCGUUGGCGUAAUGGUAACGCGUCUCCCUCCUAAGGAGAAAACUGCGGGUUCGAGUCCCGUAUGGAACG	0.86
GUUCCGUUGGCGUAAUGGUAACGCGUCUCCCUCCUAAGGAGAACUCUGCGGGUUCGAGUCCCGUACGGAACG	0.905
GUUCCGUUGGCGUAAUGGUAACGCGUCUCCCUCCUAAGGAGAACCCUGCGGGUUCGAGUCCCGUACGGAACG	0.97

Variant	yeast fitness
GUUCCGUUGGCGUAAUGGUAACGCGUCUCCCUCCUAAGGAGAAAACUGCGGGUUCGAGUCCCGUGCGGAACG	1
GUUCCGUUGGCGUAAUGGUAACGCGUCUCCCUCCUAAGGAGAAACCUGCGAGUUCGAGUCCCGUACGGAACG	≤ 0.5
GUUCCGUUGGCGUAAUGGUAACGCGUCUCCCUCCUAAGGAGAACGCUGCGGGUUCAAGUCCCGUACGGAACG	1.01
GUUCCGUUGGCGUAAUGGUAACGCGUCUCCCUCCUAAGGAGAAAAUUGCGGGUUCGACUCCCGUACGGAACG	1.08
GUUCCGUUGGCGUAAUGGUAACGCGUCUCCCUCCUAAGGAGAAAACGGGGGGUGCGAGUCCCGUACGGAACG	≤ 0.5
GUUCCGUUGGCGUAAUGGUAACGCGUCUCCCUCCUAAGGAGAACAAUGCGGGUUCGAGUCCCGUACGGAACG	1.01
GUUCCGUUGGCGUAAUGGUAACGCGUCUCCCUCCUAAGGAGAACAAUGCGGGUUCCAGUCCCGUACGGAACG	0.543
GUUCCGUUGGCGUAAUGGUAACGCGUCUCCCUCCUAAGGAGAAAACUGCGGGUUCGAGACCCGUACGGAACG	0.601
GUUCCGUUGGCGUAAUGGUAACGCGUCUCCCUCCUAAGGAGAAAACUGCGGGUUCGAGCCCCGUACGGAACG	0.799
GUUCCGUUGGCGUAAUGGUAACGCGUCUCCCUCCUAAGGAGAAAACUGCGGGUUCGAGUCCGGUACGGAACG	0.668
GUUCCGUUGGCGUAAUGGUAACGCGUCUCCCUCCUAAGGAGAAAACUGCGGGUUCGAGUCCUGUACGGAACG	0.874
GUUCCGUUGGCGUAAUGGUAACGCGUCUCCCUCCUAAGGAGAAAACUACGGGUUCGAGUCCCGUACGGAACG	0.96
GUUCCGUUGGCGUAAUGGUAACGCGUCUCCCUCCUAAGGAGAACACUGCGGGUUCGGGUCCCGUACGGAACG	0.895
GUUCCGUUGGCGUAAUGGUAACGCGUCUCCCUCCUAAGGAGAACACUGCGGGUUCGCGUCCCGUACGGAACG	0.568
GUUCCGUUGGCGUAAUGGUAACGCGUCUCCCUCCUAAGGAGAACACUGGGGGUUCGAGUCCCGUACGGAACG	0.741
GUUCCGUUGGCGUAAUGGUAACGCGUCUCCCUCCUAAGGAGAACACUGAGGGUUCGAGUCCCGUACGGAACG	0.625
GUUCCGUUGGCGUAAUGGUAACGCGUCUCCCUCCUAAGGAGAAAACUGCGGGUUCCUGUCCCGUACGGAACG	0.596
GUUCCGUUGGCGUAAUGGUAACGCGUCUCCCUCCUAAGGAGAAAACUGUGGGUUCGAGUCCCGUACGGCACG	0.752
GUUCCGUUGGCGUAAUGGUAACGCGUCUCCCUCCUAAGGAGAAAACUGCGGGUUCGAUUCCCGUACGGCACG	≤ 0.5
GUUCCGUUGGCGUAAUGGUAACGCGUCUCCCUCCUAAGGAGAAACCUGGGGGUUCGAGUCCCGUACGGCACG	0.698
GUUCCGUUGGCGUAAUGGUAACGCGUCUCCCUCCUAAGGAGAAAUCUGCGGGUUCGAGUCCGGUACGGAACG	≤ 0.5
GUUCCGUUGGCGUAAUGGUAACGCGUCUCCCUCCUAAGGAGAAAACUGUGGGUUCGAGUCCCGUACGGAACG	1.04
GUUCCGUUGGCGUAAUGGUAACGCGUCUCCCUCCUAAGGAGAAAACUGAGGGUUCGAGUCCCGUACGGAACG	0.635
GUUCCGUUGGCGUAAUGGUAACGCGUCUCCCUCCUAAGGAGAAAACUGCGGGUUCGAGUUCCGUACGGAACG	0.798
GUUCCGUUGGCGUAAUGGUAACGCGUCUCCCUCCUAAGGAGAAAACUGCGGGUUCGAGUACCGUACGGAACG	0.585

Variant	yeast fitness
GUUCCGUUGGCGUAAUGGUAACGCGUCUCCCUCCUAAGGAGAAAACUGCGGGUUCGCGUCCCGUACGGAACG	0.654
GUUCCGUUGGCGUAAUGGUAACGCGUCUCCCUCCUAAGGAGAAAACUGCGGGUUCGAGUCCCGUACAGAGCG	0.688
GUUCCGUUGGCGUAAUGGUAACGCGUCUCCCUCCUAAGGAGAAAACUGCGGGUUCGAGUCCCAUACCGAACG	≤ 0.5
GUUCCGUUGGCGUAAUGGUAACGCGUCUCCCUCCUAAGGAGAAAACUGCGGGUACGAGUCCCGUACGGAUCG	0.549
GUUCCGUUGGCGUAAUGGUAACGCGUCUCCCUCCUAAGGAGAAAACUGCGGGUUAGAGUCCCGUACGGCACG	≤ 0.5
GUUCCGUUGGCGUAAUGGUAACGCGUCUCCCUCCUAAGGAGAAAACUGCGGGUUCAAGUCCCGUACGGAACG	1.05
GUUCCGUUGGCGUAAUGGUAACGCGUCUCCCUCCUAAGGAGAAAACUGCGGAUUCGAGUCACGUACGGAACG	0.565
GUUCCGUUGGCGUAAUGGUAACGCGUCUCCCUCCUAAGGAGAACGCUGCGGGUUCGAGUCCCGUACGGAGCG	0.695
GUUCCGUUGGCGUAAUGGUAACGCGUCUCCCUCCUAAGGAGAAAACUGCAGGUUCGAGUCCCGUACGGAACG	0.891
GUUCCGUUGGCGUAAUGGUAACGCGUCUCCCUCCUAAGGAGAAAACUGCCGGUUCGAGUCCCGUACGGAACG	0.623
GUUCCGUUGGCGUAAUGGUAACGCGUCUCCCUCCUAAGGAGAACAGUGCGGGUUUGAGUCCCAUACGGAACG	≤ 0.5
GUUCCGUUGGCGUAAUGGUAACGCGUCUCCCUCCUAAGGAGAAAACUGCGGGUUCGAGUUCCGUACCGAACG	0.545
GUUCCGUUGGCGUAAUGGUAACGCGUCUCCCUCCUAAGGAGAAACCUGCGGGAUAGAGCCCUGUACGGAACG	≤ 0.5
GUUCCGUUGGCGUAAUGGUAACGCGUCUCCCUCCUAAGGAGAAAACUGCGGAUUCGAGUCCCGUACGGAACG	0.827
GUUCCGUUGGCGUAAUGGUAACGCGUCUCCCUCCUAAGGAGAAAACUGCGGCUUCGAGUCCCGUACGGAACG	0.504
GUUCCGUUGGCGUAAUGGUAACGCGUCUCCCUCCUAAGGAGAAAACUGCGGGUUCGAGUCCCGUACGUAACG	0.696
GUUCCGUUGGCGUAAUGGUAACGCGUCUCCCUCCUAAGGAGAAAACUGCGGGUUCGAGUCCCGUACGCAACG	0.764
GUUCCGUUGGCGUAAUGGUAACGCGUCUCCCUCCUAAGGAGAAAAGUGCCGGAUCGAGUCCCGUACGGAACG	≤ 0.5
GUUCCGUUGGCGUAAUGGUAACGCGUCUCCCUCCUAAGGAGAAAACUGCGGGUUCGAGUCCCGUACAGAACG	0.887
GUUCCGUUGGCGUAAUGGUAACGCGUCUCCCUCCUAAGGAGAAAACUGCGGGUUCGAGUCCCGUACCGAACG	0.71
GUUCCGUUGGCGUAAUGGUAACGCGUCUCCCUCCUAAGGAGAACAAUGCGGGUUCGAGUCCCGUACGGUACG	0.726
GUUCCGUUGGCGUAAUGGUAACGCGUCUCCCUCCUAAGGAGAAAACUGCGGGUUCGAGUCCCGCACGGAACG	0.935
GUUCCGUUGGCGUAAUGGUAACGCGUCUCCCUCCUAAGGAGAACACUGCGGGUUCGUGUCCCGAACGCAACG	≤ 0.5
GUUCCGUUGGCGUAAUGGUAACGCGUCUCCCUCCUAAGGAGAUGACUGCGGGUUCGAGUCCCGGACAGAACG	≤ 0.5
GUUCCGUUGGCGUAAUGGUAACGCGUCUCCCUCCUAAGGAGAAAACUGCGGGUUGGAGUCCCCUACGGAACG	≤ 0.5
